Screening results deposited in PubChem BioAssay by several laboratories.
UBC13 polyUb = UBC13 polyubiquitin chain formation inhibitors, primary screen, biochemical, TR-FRET, uHTS; Ubiquitin-conjugating enzyme E2 N (Homo sapiens), P61088; inhibition, % at 20 µM; 0.47% of 330,000 active; in the data active = inhibition above about 45%, passing the limit was not always enough; inconclusive = no clear call, values can overlap the other calls
Target sequence (P61088 whole entry, looked up): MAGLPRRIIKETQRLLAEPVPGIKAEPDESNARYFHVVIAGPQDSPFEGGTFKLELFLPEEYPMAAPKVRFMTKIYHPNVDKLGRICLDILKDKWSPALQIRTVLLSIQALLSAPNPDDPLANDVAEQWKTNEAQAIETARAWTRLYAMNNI
Rin1 Abl inh = inhibitors of Rin1-Abl protein binding, primary screen, biochemical, TR-FRET; Tyrosine-protein kinase ABL1 (Homo sapiens) + Ras and Rab interactor 1 (Homo sapiens), …; inhibition, % at 7.35 µM; 0.4% of 360,000 active; AID 588664, 2011; in the data active = inhibition above about 5%, passing the limit was not always enough
RBBP9 inh = human RBBP9 inhibitors, primary screen, biochemical, fluorescence polarization, FP-Rh probe, HTS | 0.2% of 220,000 active | recombinant RBBP9 | inhibition, % at 7.94 µM;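 active = inhibition above the campaign mean of all tested compounds plus 3 SD, cut at about 14% in these data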
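Test system: recombinant human RBBP9; Timing: 30 min then 45 min, 25 °C; Detection: fluorescence polarization; Control set: RBBP9 with DMSO as uninhibited control, no-protein wells as full inhibition; Compound dosing: one concentration, 7.94 µM nominal, 0.794% DMSO; Probe or stimulus: FP-Rh activity-based probe, 375 nM before mixing.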
SUMO HTRF inh = inhibitors of in vitro SUMOylation cascade, primary screen, biochemical, HTRF, uHTS | 0.36% of 290,000 active | HTRF SUMOylation assay, SAE1/SAE2 + UBC9 | SUMO-conjugating enzyme UBC9 (Homo sapiens), P63279 | inhibition, % at 35 µM; in the data active = inhibition above about 50%, passing the limit was not always enough; inconclusive = no clear call, values can overlap the other calls
Target sequence (P63279 whole entry, looked up): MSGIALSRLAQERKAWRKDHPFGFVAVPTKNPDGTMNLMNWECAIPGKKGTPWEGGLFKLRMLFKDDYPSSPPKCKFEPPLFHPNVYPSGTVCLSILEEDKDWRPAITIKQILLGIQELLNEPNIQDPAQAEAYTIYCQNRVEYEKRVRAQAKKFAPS
ALR H2O2 inh = inhibitors of human ALR sulfhydryl oxidase, primary screen, biochemical, H2O2 detection, HRP-luminol luminescence, single point; purified ALR, DTT oxidation; inhibition, % (no concentration beside the values); 3.8% of 290,000 active; AID 485317, 2010;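 active = mean replicate inhibition above about 79%, with every replicate also reaching it, limit read from the data; inconclusive = only one of the two criteria met; inactive = mean below limit and not every replicate reaching it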
Target sequence (P55789 whole entry, looked up): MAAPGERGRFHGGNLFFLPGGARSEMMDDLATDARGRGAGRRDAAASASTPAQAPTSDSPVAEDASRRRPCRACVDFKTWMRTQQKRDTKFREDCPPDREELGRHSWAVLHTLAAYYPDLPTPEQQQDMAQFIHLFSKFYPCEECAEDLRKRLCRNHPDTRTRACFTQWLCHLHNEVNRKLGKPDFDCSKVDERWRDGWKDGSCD
PREPL inh = PREPL enzyme inhibitors, primary screen, biochemical, fluorescence polarization; Prolyl endopeptidase-like (Homo sapiens), Q4J6C6; recombinant PREPL, fluorescence polarization activity-based probe; inhibition, % at 5.96 µM; 0.68% of 320,000 active; in the data active = inhibition above about 43%
Large screens that a line does not name were inactive. A selection: hits, their analogues and other compounds. The true share with any hit is near 4.3%.

COc1ccc(-c2ccc(C#N)c(SCC(=O)Nc3sc4c(c3C#N)CCC4)n2)cc1OC	SUMO HTRF inh 52
COc1cc(/C=C/C(=O)OCC(=O)N(C)C2CCS(=O)(=O)C2)ccc1OC(F)F (stereo unspecified)	none (no result: RBBP9 inh)
COc1cc(/C=N/NC(=O)NC23CC4CC(CC(C4)C2)C3)ccc1O	ALR H2O2 inh 95 (no result: RBBP9 inh)
COc1ccc(N2C(=NC(=O)C3CCCCC3)SC3CS(=O)(=O)CC32)c(OC)c1 (stereo unspecified)	none (no result: RBBP9 inh)
Cc1[nH]c2ccccc2c1C(=O)C(C)OC(=O)c1ccc(Cl)nc1 (stereo unspecified)	none (no result: RBBP9 inh, SUMO HTRF inh, ALR H2O2 inh)
CCOC1=C2[C@H](c3ccc(Cl)cc3)N(S(=O)(=O)c3ccc(C)cc3)C[C@H]2n2c(=O)n(-c3ccccc3)c(=O)n2C1	none (no result: UBC13 polyUb, RBBP9 inh, SUMO HTRF inh, ALR H2O2 inh, PREPL inh)
C/C(=N\Nc1cccc(C(=O)O)c1)c1ccc(Cl)s1	ALR H2O2 inh 98.3
O=C(NCCc1ccccc1)c1ccc(=O)oc1	none
COc1ccccc1Cc1nc2ccccc2n1S(=O)(=O)c1ccc(Cl)cc1	none
CCOc1cc(/C=N/NC(=O)C(=O)N/N=C/c2ccc(O)c(OCC)c2)ccc1O	none (no result: RBBP9 inh)
O=C(Cc1ccccc1)Nc1ccc(N2CCOCC2)cc1	none
N=C(N)c1ccc(OCCCCCOc2ccc(C(=N)N)cc2)cc1	none
O=C(O)c1cc(N/N=C/c2ccc(-c3ccc(F)cc3)o2)ccc1Cl	ALR H2O2 inh 98 (no result: RBBP9 inh)
CN1/C(=C/C=C(/C#N)C(N)=O)C(C)(C)c2ccccc21	ALR H2O2 inh 92
Nc1sc(-c2ccccc2)cc1-c1n[nH]c(=S)n1C1CCCCC1	ALR H2O2 inh 97.8
COc1cccc(-n2nnnc2SCC(=O)Nc2cccc(NC(C)=O)c2)c1	none
CCCc1ccc2c(C(F)(F)F)cc(C(F)(F)F)cc2n1	none (no result: UBC13 polyUb, RBBP9 inh, SUMO HTRF inh, ALR H2O2 inh, PREPL inh)
O=C(COc1ccc(F)cc1Cl)Nc1ccc(S(=O)(=O)Nc2nccs2)cc1	none (no result: RBBP9 inh, SUMO HTRF inh)
Cc1ccc(C)c(S(=O)(=O)Nc2ccc3[nH]c(=O)[nH]c3c2)c1	none (no result: RBBP9 inh)
CC(C)(C)c1ccc(Oc2ccc(NC(=O)CCCC(=O)O)cn2)cc1	ALR H2O2 inh 91
CCC(C)NC(=O)c1nc2c(nnn2Cc2ccccc2Cl)c(=O)[nH]1 (stereo unspecified)	ALR H2O2 inh 88
CC(C)Cc1csc(NC(=O)c2ccc(Cl)cc2)c1C(=O)O	none
CCC(C)(C)n1nnnc1CN1CCc2ccccc21	ALR H2O2 inh 98.2
CCn1c(CC(=O)Nc2ccc(C)cc2)nnc1SCC(=O)N1CCN(c2ccccc2)CC1	ALR H2O2 inh 89
CN(C)CCn1c2c(c(SCC(=O)Nc3ccc4c(c3)OCCO4)nc1=O)CCC2	ALR H2O2 inh 97.5 (no result: RBBP9 inh, SUMO HTRF inh)
COc1ccc(-c2cc3nc4ccccc4n3c(N)c2C#N)cc1	SUMO HTRF inh 57
COc1cccc(Nc2nc(-c3sc(C)nc3C)cs2)c1	none (no result: RBBP9 inh)
O=C(CSCc1ccco1)NC1CCCC1	ALR H2O2 inh 99
O=[N+]([O-])c1cc(/C=N\Nc2nccs2)ccc1O	SUMO HTRF inh 70 (no result: UBC13 polyUb, Rin1 Abl inh, ALR H2O2 inh, PREPL inh)
Cc1sc2ncnc(SCc3ccco3)c2c1C	ALR H2O2 inh 91
O=C(CSc1nnc(-c2ccc(O)cc2)n1Cc1ccco1)c1ccccc1	ALR H2O2 inh 94
COc1ccccc1C(=O)Nc1nc(-c2cccs2)c(NC(C)=O)s1	none
CC(CN(C)C)CN1c2ccccc2Sc2ccccc21 (stereo unspecified)	ALR H2O2 inh 99 (no result: RBBP9 inh, SUMO HTRF inh)
Cc1nn2c(nc(N3CCCCC3)c3ccccc32)c1C=O	none (no result: ALR H2O2 inh)
Cn1c(=O)c(Oc2cc(Cl)cc(Cl)c2)nc2ccccc21	ALR H2O2 inh 97.8
Cc1c(-c2ccccc2)cnc2c(C)cccc12	none (no result: RBBP9 inh, SUMO HTRF inh)
COC(=O)CC1c2ccccc2S(=O)(=O)N1Cc1ccccc1 (stereo unspecified)	none (no result: RBBP9 inh)
CCC(O)(CC)C(=O)N=Nc1c(O)[nH]c2ccccc12	none (no result: ALR H2O2 inh)
CC(C)(C)OC(=O)[C@H](CCCCN)NC(=O)c1nc[nH]c1C(=O)N[C@@H](CCCCN)C(=O)OC(C)(C)C	none (no result: RBBP9 inh, SUMO HTRF inh)
CC/C(=N\NC(=O)c1ccc(-c2ccccc2)cc1)C12CC3CC(CC(C3)C1)C2	ALR H2O2 inh 98
O=C1CS/C(=N\C(=O)N2c3ccccc3Sc3ccccc32)N1	ALR H2O2 inh 99
Cc1cccc(C)c1OCC(=O)NNC(=S)NC(=O)C1CC1	UBC13 polyUb 85 (no result: RBBP9 inh)
CC(c1ccccc1)n1c(Cn2ncc3ccccc3c2=O)n[nH]c1=S (stereo unspecified)	none
CCCCC(=O)Nc1ccc(C)c(S(=O)(=O)N2CCCCCC2)c1	none (no result: RBBP9 inh, SUMO HTRF inh)
COc1ccc(C(=O)CSc2n[nH]c(C)n2)cc1[N+](=O)[O-]	ALR H2O2 inh 82
CC1(C)Cc2c(c(-c3ccccc3)nc3sc4c(=O)[nH]c(=S)[nH]c4c23)CO1	none (no result: Rin1 Abl inh, ALR H2O2 inh)
COc1cc(NC(=O)C2CC2)c(OC)cc1NC(=O)CCC(=O)NC1CCN(Cc2ccccc2)CC1	none
Cn1c(-c2ccccc2)cnc1NCc1cc2c(cc1[N+](=O)[O-])OCO2	ALR H2O2 inh 98
Cc1c(Cl)cccc1Nc1ccccc1C(=O)O	ALR H2O2 inh 98
CC(=O)Nc1ccc(C(=O)N2CCCCC2c2cc(C(=O)N3CCOCC3)no2)cc1 (stereo unspecified)	none (no result: UBC13 polyUb, RBBP9 inh, SUMO HTRF inh, ALR H2O2 inh, PREPL inh)
COc1cccc(N2CCN(C(=O)c3ccc(CS(=O)c4ccc(Cl)cc4)o3)CC2)c1 (stereo unspecified)	ALR H2O2 inh 87.9 (no result: RBBP9 inh)
CCN(CC)c1ccc(N=C2C(=O)Nc3ccccc32)cc1	ALR H2O2 inh 94 (no result: RBBP9 inh)
CCCNC(=O)C[C@@H]1C[C@H]2c3cc(NC(=O)c4ccc5c(c4)OCO5)ccc3O[C@H]2[C@@H](CO)O1	none (no result: UBC13 polyUb, RBBP9 inh, SUMO HTRF inh, ALR H2O2 inh, PREPL inh)
CCOc1cc(/C=N/NC(=O)C(C)Sc2ccccc2)ccc1O (stereo unspecified)	ALR H2O2 inh 98.5
CCn1c(SCC(=O)c2ccccc2)nc2sc3c(c2c1=O)CCN(C)C3	ALR H2O2 inh 99
CCCCN(CCCNC(=O)C1CCCN(S(=O)(=O)CCC)C1)Cc1ccccc1 (stereo unspecified)	none (no result: RBBP9 inh, ALR H2O2 inh)
CC(=O)Nc1cccc(NC(=O)CSc2nn3c(=O)c(C)nnc3s2)c1	ALR H2O2 inh 98.2 (no result: RBBP9 inh)
COc1ccc(N2CCN(CC(O)COc3cc(C)ccc3C)CC2)cc1 (stereo unspecified)	none (no result: RBBP9 inh)
CCOc1ccc(/C=N/NC(=O)NC23CC4CC(CC(C4)C2)C3)cc1O	ALR H2O2 inh 99 (no result: RBBP9 inh)
O=C(CC(SCc1ccco1)c1ccc(O)cc1)c1cccs1 (stereo unspecified)	ALR H2O2 inh 96
